Source: ChEMBL document CHEMBL3286094, “Synthesis and biological evaluation of novel bisbenzimidazoles as Escherichia coli topoisomerase IA inhibitors and potential antibacterial agents” (J Med Chem, 2014)
≈ marks a conversion by molar mass, not a printed value. Calls of active or inactive are those of the source. No cut-off for these calls is given here.

Experiments:
[1] = test system: Escherichia coli; experiment: Antibacterial activity against ampicillin/ciprofloxacin/gentamicin/tetracycline-resistant Escherichia coli 555 assessed as growth inhibition after 18 to 24 hrs by broth microdilution method; assay type: functional
[2] = test system: Escherichia coli; experiment: Bactericidal activity against ciprofloxacin-resistant Escherichia coli 72 by agar plating method; assay type: functional
[3] = test system: Escherichia coli; experiment: Bactericidal activity against chloroamphenicol/ampicillin/kanamycin/trimethoprim/ciprofloxacin/nalidixic acid-resistant Escherichia coli 85 by agar plating method; assay type: functional
[4] = test system: Escherichia coli; experiment: Bactericidal activity against chloramphenicol/ampicillin/kanamycin/trimethoprim/ciprofloxacin/nalidixic acid-resistant Escherichia coli 132 by agar plating method; assay type: functional
[5] = test system: Escherichia coli; experiment: Bactericidal activity against ampicillin/chloramphenicol/ciprofloxacin/gentamicin/tetracycline-resistant Escherichia coli 401 by agar plating method; assay type: functional
[6] = Inhibition of Escherichia coli DNA topoisomerase-1A using supercoiled pHOT1 plasmid DNA as substrate assessed as inhibition of DNA relaxation after 30 mins by agarose gel electrophoresis
In short: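 Supercoiled plasmid DNA incubated with E. coli Topo IA in the presence of compound at […]. Relaxation products were resolved by electrophoresis on 1% agarose gel.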

[7] = test system: Escherichia coli; experiment: Inhibition of Escherichia coli DNA gyrase using relaxed pHOT1 plasmid DNA as substrate assessed as inhibition of DNA supercoiling up to 100 uM after 30 mins by agarose gel electrophoresis
[8] = species on record: Homo sapiens; experiment: Inhibition of human DNA topoisomerase-1B using supercoiled pHOT1 plasmid DNA as substrate assessed as inhibition of DNA relaxation at 100 uM after 30 mins by agarose gel electrophoresis
[9] = test system: Escherichia coli; experiment: Antibacterial activity against Escherichia coli DH5[alpha] assessed as growth inhibition after 18 to 24 hrs by broth microdilution method; assay type: functional
[10] = test system: Escherichia coli; experiment: Antibacterial activity against Escherichia coli ATCC 25922 assessed as growth inhibition after 18 to 24 hrs by broth microdilution method; assay type: functional
[11] = test system: Escherichia coli; experiment: Bactericidal activity against Escherichia coli DH5[alpha] by agar plating method; assay type: functional
[12] = test system: Escherichia coli; experiment: Bactericidal activity against Escherichia coli ATCC 25922 by agar plating method; assay type: functional
[13] = test system: Escherichia coli; experiment: Antibacterial activity against ciprofloxacin-resistant Escherichia coli 72 assessed as growth inhibition after 18 to 24 hrs by broth microdilution method; assay type: functional
[14] = test system: Escherichia coli; experiment: Antibacterial activity against ampicillin/trimethoprim/nalidixic acid-resistant Escherichia coli 118 assessed as growth inhibition after 18 to 24 hrs by broth microdilution method; assay type: functional
[15] = test system: Escherichia coli; experiment: Antibacterial activity against ampicillin/kanamycin/trimethoprim/tetracyclin/ciprofloxacin/nalidixic acid-resistant Escherichia coli 81 assessed as growth inhibition after 18 to 24 hrs by broth microdilution method; assay type: functional
[16] = test system: Escherichia coli; experiment: Antibacterial activity against chloramphenicol/ampicillin/kanamycin/trimethoprim/ciprofloxacin/nalidixic acid-resistant Escherichia coli 132 assessed as growth inhibition after 18 to 24 hrs by broth microdilution method; assay type: functional
[17] = test system: Escherichia coli; experiment: Antibacterial activity against chloramphenicol/ampicillin/kanamycin/trimethoprim/ciprofloxacin/nalidixic acid-resistant Escherichia coli 151 assessed as growth inhibition after 18 to 24 hrs by broth microdilution method; assay type: functional
[18] = test system: Escherichia coli; experiment: Antibacterial activity against ampicillin/chloramphenicol/ciprofloxacin/gentamicin/tetracycline-resistant Escherichia coli 401 assessed as growth inhibition after 18 to 24 hrs by broth microdilution method; assay type: functional
[19] = test system: Escherichia coli; experiment: Bactericidal activity against multidrug-resistant Escherichia coli IS 54 isolated from water source by agar plating method; conditions: IS 54, Water
[20] = test system: Escherichia coli; experiment: Bactericidal activity against ampicillin/tetracycline-resistant Escherichia coli IP18 isolated from water source by agar plating method
[21] = test system: Escherichia coli; experiment: Bactericidal activity against ampicillin/tetracycline/piperacillin-resistant Escherichia coli WB31 isolated from water source by agar plating method
[22] = test system: Escherichia coli; experiment: Bactericidal activity against ampicillin/chloramphenicol/tetracycline/trimethoprim/ciprofloxacin-resistant Escherichia coli KK45 isolated from water source by agar plating method
[23] = test system: Escherichia coli; experiment: Antibacterial activity against ampicillin/tetracycline-resistant Escherichia coli IP18 isolated from water source assessed as growth inhibition after 18 to 24 hrs by broth microdilution method
[24] = test system: Escherichia coli; experiment: Antibacterial activity against tetracycline/trimethoprim-resistant Escherichia coli IST isolated from water source assessed as growth inhibition after 18 to 24 hrs by broth microdilution method
[25] = test system: Escherichia coli; experiment: Bactericidal activity against ampicillin/trimethoprim/cefazolinl/piperacillin/cefuroxime/cefoxitine/cefepime/cefotaxime-resistant Escherichia coli KP21 isolated from water source by agar plating method
[26] = test system: Escherichia coli; experiment: Bactericidal activity against cefazolinl/ampicillin/piperacillin/cefuroxime/cefepime/cefotaxime/tetracycline/ciprofloxacin-resistant Escherichia coli NG3 isolated from water source by agar plating method
[27] = test system: Escherichia coli; experiment: Bactericidal activity against cefazolinl/ampicillin/piperacillin/cefuroxime/cefepime/cefotaxime/tetracycline/trimethoprim-resistant Escherichia coli KK16 isolated from water source by agar plating method
[28] = test system: Escherichia coli; experiment: Antibacterial activity against ampicillin/tetracycline/piperacillin-resistant Escherichia coli WB31 isolated from water source assessed as growth inhibition after 18 to 24 hrs by broth microdilution method
[29] = test system: Escherichia coli; experiment: Antibacterial activity against ampicillin/trimethoprim/piperacillin-resistant Escherichia coli MKNJ isolated from water source assessed as growth inhibition after 18 to 24 hrs by broth microdilution method
[30] = test system: Escherichia coli; experiment: Antibacterial activity against ampicillin/chloramphenicol/tetracycline/trimethoprim/ciprofloxacin-resistant Escherichia coli KK45 isolated from water source assessed as growth inhibition after 18 to 24 hrs by broth microdilution method
[31] = test system: Escherichia coli; experiment: Antibacterial activity against ampicillin/trimethoprim/cefazolinl/piperacillin/cefuroxime/cefoxitine/cefepime/cefotaxime-resistant Escherichia coli KP21 isolated from water source assessed as growth inhibition after 18 to 24 hrs by broth microdilution method
[32] = test system: Escherichia coli; experiment: Antibacterial activity against cefazolinl/ampicillin/piperacillin/cefuroxime/cefepime/cefotaxime/tetracycline/ciprofloxacin-resistant Escherichia coli NG3 isolated from water source assessed as growth inhibition after 18 to 24 hrs by broth microdilution method
[33] = test system: Escherichia coli; experiment: Antibacterial activity against cefazolinl/ampicillin/piperacillin/cefuroxime/cefepime/cefotaxime/tetracycline/trimethoprim-resistant Escherichia coli KK16 isolated from water source assessed as growth inhibition after 18 to 24 hrs by broth microdilution method

`CCOc1ccc(-c2nc3ccc(-c4nc5ccc(N6CCN(CCN(C)C)CC6)cc5[nH]4)cc3[nH]2)cc1` showed an MIC50 [1] of 32 µg/mL (≈ 62.8 µM), an MIC90 [1] of 60.4 µg/mL (≈ 119 µM) and an MBC [2] of 64 µg/mL (≈ 126 µM). It also gave an MBC [3] of 32 µg/mL (≈ 62.8 µM), an MBC [4] of 128 µg/mL (≈ 251 µM) and an MBC [5] of 32 µg/mL (≈ 62.8 µM). For the same compound, the IC50 [6] was 9.4 µM, the inhibition [7] was “inactive” and the inhibition [8] was “inactive”. For the same compound, the MIC50 [9] was 1 µg/mL (≈ 1.96 µM), the MIC90 [9] was 14.5 µg/mL (≈ 28.5 µM) and the MIC50 [10] was 8 µg/mL (≈ 15.7 µM). It also gave an MIC90 [10] of 26.6 µg/mL (≈ 52.2 µM), an MBC [11] of 2 µg/mL (≈ 3.92 µM) and an MBC [12] of 16 µg/mL (≈ 31.4 µM). For the same compound, the MIC50 [13] was 32 µg/mL (≈ 62.8 µM), the MIC90 [13] was 57.2 µg/mL (≈ 112 µM) and the MIC50 [14] was 8 µg/mL (≈ 15.7 µM). The MIC90 [14] was 15.2 µg/mL (≈ 29.8 µM), the MIC50 [15] was 32 µg/mL (≈ 62.8 µM) and the MIC90 [15] was 60.2 µg/mL (≈ 118 µM). For the same compound, the MIC50 [16] was 64 µg/mL (≈ 126 µM), the MIC90 [16] was 123 µg/mL (≈ 241 µM) and the MIC50 [17] was 32 µg/mL (≈ 62.8 µM). The MIC90 [17] was 61.6 µg/mL (≈ 121 µM), the MIC50 [18] was 16 µg/mL (≈ 31.4 µM) and the MIC90 [18] was 30.4 µg/mL (≈ 59.6 µM). For the same compound, the MBC [19] was 64 µg/mL (≈ 126 µM), the MBC [20] was 32 µg/mL (≈ 62.8 µM) and the MBC [21] was 32 µg/mL (≈ 62.8 µM). It also gave an MBC [22] of 32 µg/mL (≈ 62.8 µM), an MIC50 [23] of 16 µg/mL (≈ 31.4 µM) and an MIC90 [23] of 30.6 µg/mL (≈ 60 µM). The MIC50 [24] was 32 µg/mL (≈ 62.8 µM), the MIC90 [24] was 60.6 µg/mL (≈ 119 µM) and the MBC [25] was 64 µg/mL (≈ 126 µM). The MBC [26] was 16 µg/mL (≈ 31.4 µM), the MBC [27] was 32 µg/mL (≈ 62.8 µM) and the MIC50 [28] was 16 µg/mL (≈ 31.4 µM). It also gave an MIC90 [28] of 29.4 µg/mL (≈ 57.7 µM), an MIC50 [29] of 16 µg/mL (≈ 31.4 µM) and an MIC90 [29] of 30.6 µg/mL (≈ 60 µM). The MIC50 [30] was 16 µg/mL (≈ 31.4 µM), the MIC90 [30] was 29.4 µg/mL (≈ 57.7 µM) and the MIC50 [31] was 32 µg/mL (≈ 62.8 µM). It also gave an MIC90 [31] of 61.4 µg/mL (≈ 120 µM), an MIC50 [32] of 8 µg/mL (≈ 15.7 µM) and an MIC90 [32] of 15 µg/mL (≈ 29.4 µM). It also gave an MIC50 [33] of 16 µg/mL (≈ 31.4 µM) and an MIC90 [33] of 27.6 µg/mL (≈ 54.2 µM).
For `CCCN1CCN(c2ccc3nc(-c4ccc5nc(-c6ccc(OCC)cc6)[nH]c5c4)[nH]c3c2)CC1`, the MIC50 [1] was 4 µg/mL (≈ 8.32 µM), the MIC90 [1] was 6.8 µg/mL (≈ 14.1 µM) and the MBC [2] was 4 µg/mL (≈ 8.32 µM). It also gave an MBC [3] of 2 µg/mL (≈ 4.16 µM), an MBC [4] of 4 µg/mL (≈ 8.32 µM) and an MBC [5] of 2 µg/mL (≈ 4.16 µM). The IC50 [6] was 2 µM, the inhibition [7] was “inactive” and the inhibition [8] was “inactive”. For the same compound, the MIC50 [9] was 0.2 µg/mL (≈ 0.416 µM), the MIC90 [9] was 0.8 µg/mL (≈ 1.66 µM) and the MIC50 [10] was 0.2 µg/mL (≈ 0.416 µM). The MIC90 [10] was 3.3 µg/mL (≈ 6.87 µM), the MBC [11] was 0.2 µg/mL (≈ 0.416 µM) and the MBC [12] was 0.4 µg/mL (≈ 0.832 µM). The MIC50 [13] was 2 µg/mL (≈ 4.16 µM), the MIC90 [13] was 3.1 µg/mL (≈ 6.45 µM) and the MIC50 [14] was 1 µg/mL (≈ 2.08 µM). The MIC90 [14] was 1.7 µg/mL (≈ 3.54 µM), the MIC50 [15] was 1 µg/mL (≈ 2.08 µM) and the MIC90 [15] was 1.6 µg/mL (≈ 3.33 µM). For the same compound, the MIC50 [16] was 2 µg/mL (≈ 4.16 µM), the MIC90 [16] was 3.5 µg/mL (≈ 7.28 µM) and the MIC50 [17] was 1 µg/mL (≈ 2.08 µM). The MIC90 [17] was 1.7 µg/mL (≈ 3.54 µM), the MIC50 [18] was 1 µg/mL (≈ 2.08 µM) and the MIC90 [18] was 1.7 µg/mL (≈ 3.54 µM). For the same compound, the MBC [19] was 2 µg/mL (≈ 4.16 µM), the MBC [20] was 4 µg/mL (≈ 8.32 µM) and the MBC [21] was 2 µg/mL (≈ 4.16 µM). The MBC [22] was 2 µg/mL (≈ 4.16 µM), the MIC50 [23] was 1 µg/mL (≈ 2.08 µM) and the MIC90 [23] was 3.4 µg/mL (≈ 7.07 µM). The MIC50 [24] was 0.5 µg/mL (≈ 1.04 µM), the MIC90 [24] was 1.7 µg/mL (≈ 3.54 µM) and the MBC [25] was 4 µg/mL (≈ 8.32 µM). For the same compound, the MBC [26] was 2 µg/mL (≈ 4.16 µM), the MBC [27] was 2 µg/mL (≈ 4.16 µM) and the MIC50 [28] was 0.5 µg/mL (≈ 1.04 µM). The MIC90 [28] was 1.7 µg/mL (≈ 3.54 µM), the MIC50 [29] was 1 µg/mL (≈ 2.08 µM) and the MIC90 [29] was 3.5 µg/mL (≈ 7.28 µM). The MIC50 [30] was 0.5 µg/mL (≈ 1.04 µM), the MIC90 [30] was 1.7 µg/mL (≈ 3.54 µM) and the MIC50 [31] was 0.5 µg/mL (≈ 1.04 µM). For the same compound, the MIC90 [31] was 3.8 µg/mL (≈ 7.91 µM), the MIC50 [32] was 0.5 µg/mL (≈ 1.04 µM) and the MIC90 [32] was 1.7 µg/mL (≈ 3.54 µM). It also gave an MIC50 [33] of 0.5 µg/mL (≈ 1.04 µM) and an MIC90 [33] of 1.8 µg/mL (≈ 3.75 µM).
